# Calls of active or inactive are those of the source. No cut-off for these calls is given here.
# Assays:
# [1] = Oral bioavailability in Sprague-Dawley rat at 2 mg/kg after 24 hrs by LC-MS-MS analysis; type: ADME, organism-based; details: in vivo
# [2] = Volume of distribution at steady state in Sprague-Dawley rat at 1 mg/kg, iv by LC-MS-MS analysis; type: ADME, organism-based; details: in vivo, read-out: Vdss
# [3] = Toxicity in db/db mouse assessed as induction of abnormal weight gain at 3 to 10 mg/kg, po dosed once weekly for 8 weeks; type: organism-based; details: in vivo, 1344 h
# [4] = Plasma concentration in Sprague-Dawley rat at 2 mg/kg, po after 24 hrs by LC-MS-MS analysis; type: ADME, organism-based; details: in vivo
# [5] = Toxicity in ICR mouse assessed as effect on clinical signs at 30 mg/kg, po administered once daily for 14 consecutive days; type: organism-based; details: in vivo
# In short: (§1)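 ICR mice dosed orally at 30 mg/kg once daily for 14 consecutive days. Endpoints were clinical signs, body weight, organ index, blood parameters and serum biochemistry, each compared with a control group.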
# [6] = Toxicity in ICR mouse assessed as effect on organ index at 30 mg/kg, po administered once daily for 14 consecutive days; type: organism-based; details: in vivo; in short: as §1
# Mus musculus [7] = experiment: Anti-diabetic activity in db/db mouse assessed as increase in glucose tolerance at 10 mg/kg, po dosed once weekly for 8 weeks by OGTT; type: functional, organism-based
# [8] = Initial plasma concentration in Sprague-Dawley rat at 1 mg/kg, iv by LC-MS-MS analysis; type: ADME, organism-based
# [9] = Cmax in Sprague-Dawley rat at 2 mg/kg, po by LC-MS-MS analysis; type: ADME, organism-based; design: dose 2 mg/kg, route oral; details: in vivo
# [10] = MRT (0 to infinity) in Sprague-Dawley rat at 1 mg/kg, iv by LC-MS-MS analysis; type: ADME, organism-based; details: in vivo
# [11] = Toxicity in ICR mouse assessed as effect on body weight at 30 mg/kg, po administered once daily for 14 consecutive days; type: organism-based; details: in vivo; in short: as §1
# [12] = AUC (0 to infinity) in ICR mouse at 2 mg/kg, po by LC-MS-MS analysis; type: ADME, organism-based; design: dose 2 mg/kg, route oral, time infinity; details: in vivo
# In short: (§2)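 Male ICR mice (n = 4/group), fasted 2 h, given a single oral dose of 2 mg/kg. Baseline blood was taken into EDTA, then samples at 1, 2, 4, 6, 8, 24, 48, 72, 96 and 120 h. Plasma was kept at -80 °C and concentrations measured by LC/MS/MS. Parameters came from noncompartmental analysis; values are means.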
# Mus musculus [13] = experiment: Anti-diabetic activity in db/db mouse assessed as reduction in fasting blood glucose at 3 mg/kg, po dosed once weekly for 8 weeks; type: functional; design: scale not given: the % may be the effect or the level left
# [14] = Cmax in Sprague-Dawley rat at 1 mg/kg, iv by LC-MS-MS analysis; type: ADME, organism-based; design: dose 1 mg/kg, route intravenous; details: in vivo
# [15] = Clearance in Sprague-Dawley rat at 1 mg/kg, iv by LC-MS-MS analysis; type: ADME, organism-based; details: in vivo
# [16] = AUCt in Sprague-Dawley rat at 1 mg/kg, iv by LC-MS-MS analysis; type: ADME, organism-based; details: in vivo
# [17] = Terminal half life in Sprague-Dawley rat at 1 mg/kg, iv by LC-MS-MS analysis; type: ADME, organism-based; details: in vivo, read-out: beta t1/2 (converted)
# [18] = Terminal half life in ICR mouse at 2 mg/kg, po by LC-MS-MS analysis; type: ADME, organism-based; details: in vivo, read-out: beta t1/2 (converted); in short: as §2
# Mus musculus [19] = experiment: Anti-diabetic activity in 8 hrs-fasted ICR mouse assessed as increase in insulin levels at 3 mg/kg, po pretreated for 60 mins followed by glucose challenge by OGTT; type: functional, organism-based
# In short: (§3)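 Male ICR mice (n = 10/group), fasted 8 h, dosed orally at 0.3, 1 or 3 mg/kg 1 h before oral glucose at 3 g/kg. Blood was collected at 0, 5 and 10 min into tubes with valine pyrrolidide and EDTA. Active GLP-1[7-36 amide] and insulin measured by kit. Two-way ANOVA with Fisher's LSD against vehicle.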
# Mus musculus [20] = experiment: Anti-diabetic activity in ICR mouse assessed as inhibition of DPP4 in plasma at 3 mg/kg, po administered as single dose using Gly-Pro-AMC as substrate and measured after 7 days post dose by fluorometric assay relative to control; type: functional
# In short: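 Male ICR mice (n = 10/group), fasted 2 h, given single oral doses of 0.03–3 mg/kg in 0.5% CMC-Na, with pre-dose baseline blood. Blood was drawn at 1–168 h. […] DPP-4 was read continuously for 5 min at 37 °C with 10 µM Gly-Pro-AMC in 100 mM HEPES pH 7.5 containing 0.1 mg/mL BSA (ex 360/em 460 nm). % activity is the treated rate over each animal's own baseline rate.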
# [21] = AUCt in Sprague-Dawley rat at 2 mg/kg, po by LC-MS-MS analysis; type: ADME, organism-based; details: in vivo
# [22] = AUCt in ICR mouse at 2 mg/kg, po by LC-MS-MS analysis; type: ADME, organism-based; details: in vivo; in short: as §2
# Rattus norvegicus = experiment: Initial plasma concentration in Sprague-Dawley rat at 2 mg/kg, po by LC-MS-MS analysis; type: ADME, organism-based; details: in vivo
# [23] = Toxicity in db/db mouse assessed as induction of discomfort signs at 3 to 10 mg/kg, po dosed once weekly for 8 weeks; type: organism-based; details: in vivo, 1344 h
# [24] = Toxicity in ICR mouse assessed as effect on serum biochemical parameters at 30 mg/kg, po administered once daily for 14 consecutive days; type: organism-based; details: in vivo; in short: as §1
# [25] = MRT (0 to infinity) in ICR mouse at 2 mg/kg, po by LC-MS-MS analysis; type: ADME, organism-based; details: in vivo; in short: as §2
# [26] = Toxicity in db/db mouse assessed as induction of distress signs at 3 to 10 mg/kg, po dosed once weekly for 8 weeks; type: organism-based; details: in vivo, 1344 h
# [27] = Cmax in ICR mouse at 2 mg/kg, po by LC-MS-MS analysis; type: ADME, organism-based; design: dose 2 mg/kg, route oral; details: in vivo; in short: as §2
# Mus musculus [28] = experiment: Anti-diabetic activity in db/db mouse assessed as HbA1c levels at 10 mg/kg, po dosed once weekly for 8 weeks; type: functional
# [29] = molecular target: Voltage-gated inwardly rectifying potassium channel KCNH2 (Homo sapiens, UniProt Q12809); experiment: Inhibition of human ERG by patch clamp assay
# Sequence of Voltage-gated inwardly rectifying potassium channel KCNH2 (Q12809 whole entry): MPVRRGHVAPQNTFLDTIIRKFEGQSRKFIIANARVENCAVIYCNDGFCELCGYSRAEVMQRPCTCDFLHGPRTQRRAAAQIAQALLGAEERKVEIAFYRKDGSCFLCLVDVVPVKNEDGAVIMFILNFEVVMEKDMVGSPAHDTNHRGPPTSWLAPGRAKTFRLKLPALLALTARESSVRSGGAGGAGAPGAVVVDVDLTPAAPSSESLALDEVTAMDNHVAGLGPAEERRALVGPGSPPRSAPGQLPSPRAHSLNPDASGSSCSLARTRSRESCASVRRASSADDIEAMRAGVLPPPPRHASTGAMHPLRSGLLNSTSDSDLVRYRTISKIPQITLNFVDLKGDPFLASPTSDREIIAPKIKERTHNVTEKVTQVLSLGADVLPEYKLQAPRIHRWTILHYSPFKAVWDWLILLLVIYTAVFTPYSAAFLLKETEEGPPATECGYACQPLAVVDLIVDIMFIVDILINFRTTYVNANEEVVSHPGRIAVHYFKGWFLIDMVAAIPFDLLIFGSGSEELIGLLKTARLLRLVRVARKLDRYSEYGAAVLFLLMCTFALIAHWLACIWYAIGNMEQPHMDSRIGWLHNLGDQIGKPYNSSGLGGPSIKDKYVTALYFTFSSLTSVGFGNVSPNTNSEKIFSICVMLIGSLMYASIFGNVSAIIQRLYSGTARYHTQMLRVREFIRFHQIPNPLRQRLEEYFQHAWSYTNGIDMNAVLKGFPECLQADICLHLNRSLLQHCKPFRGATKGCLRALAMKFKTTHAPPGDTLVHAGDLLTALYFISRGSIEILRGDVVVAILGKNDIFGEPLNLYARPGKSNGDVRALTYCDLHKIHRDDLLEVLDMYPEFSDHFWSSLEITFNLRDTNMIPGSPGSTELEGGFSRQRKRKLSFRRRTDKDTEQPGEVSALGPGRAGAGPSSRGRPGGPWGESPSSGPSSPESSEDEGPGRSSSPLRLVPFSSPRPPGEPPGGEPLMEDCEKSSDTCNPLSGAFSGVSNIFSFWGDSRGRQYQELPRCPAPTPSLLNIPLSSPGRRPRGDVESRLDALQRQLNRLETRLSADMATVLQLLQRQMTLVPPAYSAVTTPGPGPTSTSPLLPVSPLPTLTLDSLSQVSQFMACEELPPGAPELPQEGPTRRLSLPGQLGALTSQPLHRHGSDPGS
# Mus musculus [30] = experiment: Anti-diabetic activity in mouse assessed as inhibition of DPP4 in plasma at 3 mg/kg, po administered as single dose pretreated for 60 mins followed by glucose challenge and measured over 168 hrs post dose
# Mus musculus [31] = experiment: Anti-diabetic activity in db/db mouse assessed as reduction in fasting blood glucose at 10 mg/kg, po dosed once weekly for 8 weeks; type: functional; design: scale not given: the % may be the effect or the level left
# [32] = Tmax in ICR mouse at 2 mg/kg, po by LC-MS-MS analysis; type: ADME, organism-based; details: in vivo; in short: as §2
# [33] = AUC (0 to infinity) in Sprague-Dawley rat at 1 mg/kg, iv by LC-MS-MS analysis; type: ADME, organism-based; design: dose 1 mg/kg, route intravenous, time infinity; details: in vivo
# [34] = Toxicity in ICR mouse assessed at 300 mg/kg, po administered as single dose; type: organism-based; details: in vivo
# In short: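 ICR mice given a single oral dose of 300 mg/kg to assess acute toxicity.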
# Mus musculus [35] = experiment: Anti-diabetic activity in 6 hrs-fasted db/db mouse assessed as reduction in blood glucose AUC (0 to 120 mins) at 10 mg/kg, po pretre at ed for 60 mins followed by glucose challenge and measured after 120 mins post glucose challenge by OGTT rel at ive to control
# Mus musculus [36] = experiment: Anti-diabetic activity in 8 hrs-fasted ICR mouse assessed as reduction in blood glucose AUC (0 to 120 mins) at 3 mg/kg, po pretre at ed for 60 mins followed by glucose challenge and measured after 120 mins post glucose challenge by OGTT rel at ive to control; type: functional
# In short: (§4)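 Male ICR mice (n = 10/group), fasted 8 h, dosed orally at 0.03, 0.3 or 3 mg/kg in 0.5% CMC-Na 1 h before an oral glucose load of 3 g/kg. Glucometer readings at −60, 0, 15, 30, 60, 90 and 120 min. Glucose AUC0–120 min by the trapezoidal method; one-way ANOVA with Fisher's LSD against vehicle.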
# [37] = Toxicity in ICR mouse assessed as effect on blood parameter at 30 mg/kg, po administered once daily for 14 consecutive days; type: organism-based; details: in vivo; in short: as §1
# Mus musculus [38] = experiment: Initial plasma concentration in ICR mouse at 2 mg/kg, po by LC-MS-MS analysis; type: ADME, organism-based; details: in vivo; in short: as §2
# Mus musculus [39] = experiment: Anti-diabetic activity in 8 hrs-fasted ICR mouse assessed as reduction in blood glucose AUC (0 to 120 mins)at 0.3 mg/kg, po pretreated for 60 mins followed by glucose challenge and measured after 120 mins post glucose challenge by OGTT relative to control; type: functional; in short: as §4
# [40] = Tmax in Sprague-Dawley rat at 2 mg/kg, po by LC-MS-MS analysis; type: ADME, organism-based; details: in vivo
# [41] = Plasma concentration in Sprague-Dawley rat at 2 mg/kg, po by LC-MS-MS analysis; type: ADME, organism-based; details: in vivo
# Mus musculus [42] = experiment: Anti-diabetic activity in db/db mouse assessed as increase in glucose-induced insulin secretion at 10 mg/kg, po dosed once weekly for 8 weeks pretreated for 60 mins followed by glucose challenge and measured after 120 mins post glucose challenge by OGTT relative to control; type: functional
# Mus musculus [43] = experiment: Anti-diabetic activity in 8 hrs-fasted ICR mouse assessed as increase in GLP1 levels at 1 mg/kg, po pretreated for 60 mins followed by glucose challenge and measured 5 to 10 mins post glucose challenge by OGTT relative to control; type: functional; in short: as §3
# Mus musculus [44] = experiment: Anti-diabetic activity in 8 hrs-fasted ICR mouse assessed as increase in insulin levels at 1 mg/kg, po pretreated for 60 mins followed by glucose challenge by OGTT; type: functional, organism-based; in short: as §3
# Mus musculus [45] = experiment: Anti-diabetic activity in 6 h-fasted db/db mouse assessed as inhibition of DPP4 in plasma at 10 mg/kg, po administered as single dose pretreated for 60 mins followed by glucose challenge and measured after 120 mins post glucose challenge by OGTT; type: functional, organism-based
structure (smiles),measurement,setting,value
COc1cc2c3c(ccc2cc1C#N)O[C@H](c1cc(F)c(F)cc1F)[C@@H](N)C3,bioavailability,[1],98.5%
same,Vd,[2],2.07 L/kg
same,Activity,[3],Non-Toxic
same,Drug uptake,[4],Active
same,Activity,[5],Non-Toxic
same,Activity,[6],Non-Toxic
same,Activity,Mus musculus [7],Active
same,C0,[8],2010 ng/mL
same,Cmax,[9],1390 ng/mL
same,MRT inf,[10],15.9 h
same,Activity,[11],Non-Toxic
same,AUC(0-inf),[12],85600 ng·h/mL
same,Activity,Mus musculus [13],24.7%
same,Cmax,[14],2010 ng/mL
same,clearance,[15],1.1 mL/min/kg
same,AUC(0-t),[16],11800 ng·h/mL
same,half-life,[17],11.9 h
same,half-life,[18],25.3 h
same,Activity,Mus musculus [19],Active
same,inhibition in vivo at 3 mg/kg,Mus musculus [20]; 168 h,≤ 80%
same,AUC(0-t),[21],23200 ng·h/mL
same,AUC(0-t),[22],82000 ng·h/mL
same,C0,Rattus norvegicus,1387.47 ng/mL
same,Activity,[23],Non-Toxic
same,Activity,[24],Non-Toxic
same,MRT inf,[25],40.7 h
same,Activity,[26],Non-Toxic
same,Cmax,[27],1770 ng/mL
same,Activity,Mus musculus [28],3.56%
same,IC50,[29],> 40 µM
same,inhibition in vivo at 3 mg/kg,Mus musculus [30],> 80%
same,Activity,Mus musculus [31],33.1%
same,Tmax,[32],10.2 h
same,AUC(0-inf),[33],15400 ng·h/mL
same,Activity,[34],Non-Toxic
same,inhibition in vivo at 10 mg/kg,Mus musculus [35],18.3%
same,inhibition in vivo at 3 mg/kg,Mus musculus [36],27.2%
same,Activity,[37],Non-Toxic
same,C0,Mus musculus [38],1773.37 ng/mL
same,inhibition in vivo at 0.3 mg/kg,Mus musculus [39],16.4%
same,Tmax,[40],6.67 h
same,Drug uptake,[41],Active
CS(=O)(=O)n1cc2c(n1)CN([C@H]1CO[C@H](c3cc(F)ccc3F)[C@@H](N)C1)C2 [OMARIGLIPTIN],fold change (FC),Mus musculus [42],1.8
same,Activity,Mus musculus [7],Active
same,inhibition,Mus musculus [20],Active
same,fold change (FC),Mus musculus [43],1.6 - 1.7
same,Activity,Mus musculus [28],Active
same,Activity,Mus musculus [31],26.6%
same,Activity,Mus musculus [44],Active
same,inhibition in vivo at 10 mg/kg,Mus musculus [35],8.3%
same,inhibition,Mus musculus [45],Active
same,inhibition in vivo at 3 mg/kg,Mus musculus [36],22.1%
same,inhibition in vivo at 0.3 mg/kg,Mus musculus [39],14.6%
Cn1c(=O)cc(N2CCC[C@@H](N)C2)n(Cc2cc(F)ccc2C#N)c1=O [TRELAGLIPTIN],fold change (FC),Mus musculus [42],1.7
same,Activity,Mus musculus [7],Active
same,Activity,Mus musculus [28],Active
same,Activity,Mus musculus [31],16.8%
same,inhibition in vivo at 10 mg/kg,Mus musculus [35],19.3%
same,inhibition,Mus musculus [45],Active
